Source: ChEMBL document CHEMBL4002606, “Discovery of FZU-03,010 as a self-assembling anticancer amphiphile for acute myeloid leukemia” (Bioorg Med Chem Lett, 2017)
Active and inactive are the calls of the source. The calls are words filed in the database; no cut-off is given here.

Legend:
HL-60 [1] = assay: Growth inhibition of human HL60 cells after 48 hrs by MTT assay; assay type: functional, cell-based; conditions: HL-60, 48 h
Summary of the method: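 HL-60 human promyelocytic leukemia cells; proliferation inhibition of the cells measured and reported as IC50; values are mean ± SE of at least three independent experiments.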

HL-60 [2] = assay: Growth inhibition of human HL60 cells at 1.25 uM after 48 hrs by MTT assay relative to control; assay type: functional; conditions: for inhibition of growth at 1.25 µM: HL-60, 48 h, read-out: GI
HL-60 [3] = assay: Growth inhibition of human HL60 cells at 40 uM after 48 hrs by MTT assay relative to control; assay type: functional; conditions: for inhibition of growth at 40 µM: HL-60, 48 h, read-out: GI
HL-60 [4] = assay: Growth inhibition of human HL60 cells at 20 uM after 48 hrs by MTT assay relative to control; assay type: functional; conditions: for inhibition of growth at 20 µM: HL-60, 48 h, read-out: GI
HL-60 [5] = assay: Growth inhibition of human HL60 cells at 0.63 uM after 48 hrs by MTT assay relative to control; assay type: functional; conditions: for inhibition of growth at 0.63 µM: HL-60, 48 h, read-out: GI
HL-60 [6] = assay: Growth inhibition of human HL60 cells at 5 uM after 48 hrs by MTT assay relative to control; assay type: functional; conditions: for inhibition of growth at 5 µM: HL-60, 48 h, read-out: GI
HL-60 [7] = assay: Growth inhibition of human HL60 cells at 10 uM after 48 hrs by MTT assay relative to control; assay type: functional; conditions: for inhibition of growth at 10 µM: HL-60, 48 h, read-out: GI
HL-60 [8] = assay: Growth inhibition of human HL60 cells at 2.5 uM after 48 hrs by MTT assay relative to control; assay type: functional; conditions: for inhibition of growth at 2.5 µM: HL-60, 48 h, read-out: GI
[9] = molecular target: Serine/threonine-protein kinase mTOR (Homo sapiens) (UniProt P42345); assay: Inhibition of mTOR in human HL60 cells assessed as reduction in P70S6K phosphorylation at Thr389-residue up to 4 uM after 24 hrs by Western blot method; assay type: cell-based
Summary of the method: (§1)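 HL-60 cells treated at different concentrations; lysates probed with specific antibodies against procaspase-3, cleaved caspase-9, PARP, Bcl-2, phospho-P70S6K and phospho-Akt; actin used as loading control.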

HL-60 [10] = assay: Induction of apoptosis in human HL60 cells assessed as PARP cleavage up to 4 uM after 24 hrs by Western blot method; assay type: functional, cell-based; summary of the method: as §1
[11] = Induction of nanoparticle formation in DMSO/deionized water at 1.5 mg/ml
[12] = Induction of nanoparticle formation in DMSO/deionized water after 25 days by dynamic light scattering assay
Homo sapiens [13] = species on record: Homo sapiens; assay: Inhibition of PI3K in human HL60 cells assessed as reduction in Akt phosphorylation at Ser473-residue up to 4 uM after 24 hrs by Western blot method; assay type: cell-based; summary of the method: as §1
HL-60 [14] = assay: Induction of apoptosis in human HL60 cells assessed as caspase-9 cleavage after 24 hrs by Western blot method; assay type: functional, cell-based; summary of the method: as §1
HL-60 [15] = assay: Induction of apoptosis in human HL60 cells assessed as downregulation of Bcl2 expression up to 4 uM after 24 hrs by Western blot method; assay type: functional, cell-based; summary of the method: as §1
HL-60 [16] = assay: Induction of apoptosis in human HL60 cells assessed as downregulation of procaspase-3 expression after 24 hrs by Western blot method; assay type: functional, cell-based; summary of the method: as §1
[17] = Aqueous solubility of the compound in water by HPLC method; assay type: physicochemical
HL-60 [18] = assay: Induction of apoptosis in human HL60 cells assessed as downregulation of Bcl2 expression up to 80 uM after 24 hrs by Western blot method; assay type: functional, cell-based; summary of the method: as §1
[19] = molecular target: Serine/threonine-protein kinase mTOR (Homo sapiens) (UniProt P42345); assay: Inhibition of mTOR in human HL60 cells assessed as reduction in P70S6K phosphorylation at Thr389-residue up to 80 uM after 24 hrs by Western blot method; assay type: cell-based; summary of the method: as §1
HL-60 [20] = assay: Induction of apoptosis in human HL60 cells assessed as live cells at 80 uM after 24 hrs by Annexin V-PE/7AAD staining based flow cytometry (reference value: 90.9%); assay type: functional
HL-60 [21] = assay: Induction of apoptosis in human HL60 cells assessed as PARP cleavage up to 80 uM after 24 hrs by Western blot method; assay type: functional, cell-based; summary of the method: as §1
HL-60 [22] = assay: Induction of apoptosis in human HL60 cells assessed as early apoptotic cells at 80 uM after 24 hrs by Annexin V-PE/7AAD staining based flow cytometry (reference value: 4.42%); assay type: functional
HL-60 [23] = assay: Induction of apoptosis in human HL60 cells assessed as necrotic cells at 80 uM after 24 hrs by Annexin V-PE/7AAD staining based flow cytometry (reference value: 1.08%); assay type: functional
HL-60 [24] = assay: Induction of apoptosis in human HL60 cells assessed as late apoptotic cells at 80 uM after 24 hrs by Annexin V-PE/7AAD staining based flow cytometry (reference value: 3.64%); assay type: functional
Homo sapiens [25] = species on record: Homo sapiens; assay: Inhibition of PI3K in human HL60 cells assessed as reduction in Akt phosphorylation at Ser473-residue up to 80 uM after 24 hrs by Western blot method; assay type: cell-based; summary of the method: as §1

| SMILES | IC50 (HL-60 [1]) | inhibition of growth at 1.25 µM (HL-60 [2]) | inhibition of growth at 40 µM (HL-60 [3]) | inhibition of growth at 20 µM (HL-60 [4]) | inhibition of growth at 0.63 µM (HL-60 [5]) | inhibition of growth at 5 µM (HL-60 [6]) | inhibition of growth at 10 µM (HL-60 [7]) | inhibition of growth at 2.5 µM (HL-60 [8]) | growth inhibition (GI) (HL-60 [5]) | also measured |
| --- | --- | --- | --- | --- | --- | --- | --- | --- | --- | --- |
| CC(=O)NN/C=C1/C[C@]2(C)[C@H]3CC=C4[C@@H]5[C@@H](C)[C@H](C)CC[C@]5(C(=O)O)CC[C@@]4(C)[C@]3(C)CC[C@H]2C(C)(C)C1=O | 5.64 µM | 20.7% | 93.1% | 69.7% | 9.96% | 41.7% | 61.7% | 28.8% | – | – |
| C[C@H]1[C@H](C)CC[C@]2(C(=O)N3CCNCC3)CC[C@]3(C)C(=CC[C@@H]4[C@@]5(C)Cc6cn[nH]c6C(C)(C)[C@@H]5CC[C@]43C)[C@H]12 | – | – | – | – | – | – | – | – | – | inhibition [9]: Active; Activity (HL-60 [10]): Active; Activity [11]: Active; Activity [12]: Active; inhibition (Homo sapiens [13]): Active; Activity (HL-60 [14]): Dose-dependent effect; Activity (HL-60 [15]): Active; Activity (HL-60 [16]): Dose-dependent effect |
| C[C@H]1[C@H](C)CC[C@]2(C(=O)O)CC[C@]3(C)C(=CC[C@@H]4[C@@]5(C)Cc6sc(N)nc6C(C)(C)[C@@H]5CC[C@]43C)[C@H]12 | 40 µM | – | 59.2% | 12.9% | – | – | – | – | inactive | growth inhibition (GI) (HL-60 [2]): inactive; growth inhibition (GI) (HL-60 [6]): inactive; growth inhibition (GI) (HL-60 [7]): inactive; growth inhibition (GI) (HL-60 [8]): inactive |
| C[C@H]1[C@H](C)CC[C@]2(C(=O)O)CC[C@]3(C)C(=CC[C@@H]4[C@@]5(C)CCC(=O)C(C)(C)[C@@H]5CC[C@]43C)[C@H]12 [URSONIC ACID] | > 40 µM | – | – | – | – | – | – | – | inactive | growth inhibition (GI) (HL-60 [2]): inactive; growth inhibition (GI) (HL-60 [3]): inactive; growth inhibition (GI) (HL-60 [4]): inactive; growth inhibition (GI) (HL-60 [6]): inactive; growth inhibition (GI) (HL-60 [7]): inactive; growth inhibition (GI) (HL-60 [8]): inactive |
| C[C@H]1[C@H](C)CC[C@]2(C(=O)N(CCO)CCO)CC[C@]3(C)C(=CC[C@@H]4[C@@]5(C)Cc6cn[nH]c6C(C)(C)[C@@H]5CC[C@]43C)[C@H]12 | 5.21 µM | 2.47% | 93.6% | 94% | 3.54% | 64.8% | 86.8% | 19.3% | – | – |
| C=CCNc1nc2c(s1)C[C@]1(C)[C@H]3CC=C4[C@@H]5[C@@H](C)[C@H](C)CC[C@]5(C(=O)O)CC[C@@]4(C)[C@]3(C)CC[C@H]1C2(C)C | > 40 µM | 0.33% | 49.8% | 34.7% | – | 13.4% | 20.3% | 4.73% | inactive | – |
| C[C@H]1[C@H](C)CC[C@]2(C(=O)N3CCNCC3)CC[C@]3(C)C(=CC[C@@H]4[C@@]5(C)Cc6cn[nH]c6C(C)(C)[C@@H]5CC[C@]43C)[C@H]12.Cl | – | – | – | – | – | – | – | – | – | solubility [17]: > 150 µg/mL |
| C[C@H]1[C@H](C)CC[C@]2(C(=O)O)CC[C@]3(C)C(=CC[C@@H]4[C@@]5(C)C/C(=C/O)C(=O)C(C)(C)[C@@H]5CC[C@]43C)[C@H]12 | 5.44 µM | 18.5% | 89.8% | 72.4% | 9.03% | 50.3% | 67% | 33.9% | – | – |
| C[C@H]1[C@H](C)CC[C@]2(C(=O)N3CCNCC3)CC[C@]3(C)C(=CC[C@@H]4[C@@]5(C)CCC(=O)C(C)(C)[C@@H]5CC[C@]43C)[C@H]12 | 2.64 µM | 22.5% | 94.8% | 92.5% | 10.6% | 82.2% | 92.7% | 43.7% | – | – |
| COc1cccc2c1C(=O)c1c(O)c3c(c(O)c1C2=O)C[C@@](O)(C(=O)CO)C[C@@H]3O[C@H]1C[C@H](N)[C@H](O)[C@H](C)O1 [DOXORUBICIN] | < 0.63 µM | 82.5% | > 99% | > 99% | 80.8% | 95.4% | > 99% | 85.6% | – | – |
| C[C@H]1[C@H](C)CC[C@]2(C(=O)N(CCO)CCO)CC[C@]3(C)C(=CC[C@@H]4[C@@]5(C)CCC(=O)C(C)(C)[C@@H]5CC[C@]43C)[C@H]12 | 7.04 µM | 8.43% | 92.7% | 86.5% | 9.32% | 26.7% | 53.7% | 12.4% | – | – |
| C[C@H]1[C@H](C)CC[C@]2(C(=O)O)CC[C@]3(C)C(=CC[C@@H]4[C@@]5(C)CC[C@H](O)C(C)(C)[C@@H]5CC[C@]43C)[C@H]12 [URSOLIC ACID] | > 40 µM | – | – | – | – | – | – | – | inactive | Activity (HL-60 [18]): inactive; inhibition [19]: Active; Activity (HL-60 [20]): 83.4%; growth inhibition (GI) (HL-60 [2]): inactive; Activity (HL-60 [21]): Active; Activity (HL-60 [22]): 13.3%; Activity (HL-60 [23]): 0.835%; Activity (HL-60 [24]): 2.43%; growth inhibition (GI) (HL-60 [3]): inactive; growth inhibition (GI) (HL-60 [4]): inactive; Activity (HL-60 [14]): Dose-dependent effect; Activity (HL-60 [16]): Dose-dependent effect; growth inhibition (GI) (HL-60 [6]): inactive; growth inhibition (GI) (HL-60 [7]): inactive; growth inhibition (GI) (HL-60 [8]): inactive; inhibition (Homo sapiens [25]): Active |
